The list is not random: actives were taken first. Their share in the collection is about 11%.
Htt clearance = compounds clearing mutant huntingtin protein; HeLa Exon1htt(103Q)mCFP, aggregate imaging; zero = plate's median compound well; inhibition, % at 1.5 µM; 47,000 tested, 0.42% active; AID 853;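 active = inhibition of aggregate fluorescence above about 70%, also judged a hit by eye on the cell image, limit read from the data, passing the limit was not always enough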;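 note: cells exposed to compound for three days before fixation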
D1 allo mod = allosterically modulates the human D1 dopamine receptor | AID 641 | HEK293 D1, CRE-luciferase, dopamine EC30 potentiation; actives deviate in either direction | B-score at 10 µM | P21728 | 58,000 tested, 5.9% active;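 active = luminescence count or its row- and column-corrected plate score outside the 99.7% band of the plate's sample wells, on either side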
RORA act = RORA (human) activation; P35398; AID 560; 65,000 tested, 1.5% active; CHO-K1 Gal4-RORA LBD luciferase reporter, luminescence; percent increase over mock-subtracted basal signal; activation, % at 10 µM;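 active = activation above the mean of all tested compounds plus 3 SD, cut at about 49% in these data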
SF-1 act = activates the human nuclear receptor SF-1 | 65,000 tested, 1.9% active | CHO-K1 Gal4-SF-1 LBD luciferase reporter; % increase over DMSO SF-1-specific signal | Q13285 | activation, % at 10 µM;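 active = activation above the mean activation of all tested compounds plus 3 SD, cut at about 50% in these data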
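System: CHO-K1 cells with Gal4–hSF-1 LBD chimera plus Gal4-driven luciferase; quantity: 4,000 CHO-K1 cells per well; compound: one dose, 10 µM compound, 1% DMSO; times: 20 h compound treatment, 37 °C; measured by: SteadyLite luciferase luminescence; read-out: percent activation versus DMSO; benchmarks: DMSO and mock-transfected background; replicates: one test per compound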
M1 ag = activates the M1 muscarinic receptor. B-score at 10 µM. 64,000 tested, 3% active. AID 626. CHO-M1 cells, Fluo-4 calcium fluorescence, agonist mode; hits give high values;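 active = fluorescence rise, raw or as B-score row- and column-corrected plate score, outside the 99.7% band of its plate's samples, either direction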
M1 antag = blocks the rat M1 muscarinic receptor response to acetylcholine. CHO-M1 cells, Fluo-4 calcium, ACh EC80 antagonist mode; hits give low values. B-score at 10 µM. P08482. 64,000 tested, 3.4% active;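 active = calcium fluorescence response, raw or row-and-column corrected B-score, differing from the plate sample mean either way at a set confidence level, mostly lower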
Target sequence (P08482 whole entry, looked up): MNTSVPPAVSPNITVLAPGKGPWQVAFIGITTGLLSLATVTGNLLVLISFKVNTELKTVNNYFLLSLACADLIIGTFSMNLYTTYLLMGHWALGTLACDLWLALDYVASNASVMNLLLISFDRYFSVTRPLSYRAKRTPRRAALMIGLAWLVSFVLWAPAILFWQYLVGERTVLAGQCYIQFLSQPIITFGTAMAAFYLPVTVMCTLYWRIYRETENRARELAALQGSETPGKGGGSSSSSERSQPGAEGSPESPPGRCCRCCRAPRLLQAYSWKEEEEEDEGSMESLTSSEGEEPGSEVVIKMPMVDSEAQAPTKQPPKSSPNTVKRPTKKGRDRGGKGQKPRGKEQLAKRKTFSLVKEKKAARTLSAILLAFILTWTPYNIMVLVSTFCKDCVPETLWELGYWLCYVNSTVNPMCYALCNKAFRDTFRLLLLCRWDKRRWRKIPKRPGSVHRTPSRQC
M1 antag confirm = confirmation of rat M1 muscarinic receptor antagonists; calcium response (max-min fluorescence) at 10 µM; 1,700 tested, 43% active; shares compounds with M1 antag; CHO-M1 cells, Fluo-4 calcium, ACh EC80 antagonism; hits give low values; AID 677;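 active = calcium response below the same-plate mean of wells given acetylcholine alone at its 80%-effect dose, minus 3 SD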
mGluR4 antag = selectivity test for M1 antagonists: human mGluR4 receptor; 1,700 tested, 0.9% active; shares compounds with M1 antag; fluorescence response (max-min) at 10 µM; CHO-mGluR4 calcium flux, Fluo-4 fluorescence, glutamate EC80; hits give low values;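 active = fluorescence response below the plate's average for near-maximal glutamate wells, less 3 SD of those wells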;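 note: raw unnormalized fluorescence span taken in the window right after glutamate addition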
Numbers stand for hits; n = inactive; x = no result given.

SMILES	Htt clearance	D1 allo mod	RORA act	SF-1 act	M1 ag	M1 antag	M1 antag confirm	mGluR4 antag
CCC(=O)Nc1ccc(C(=O)n2nc(C)cc2C)cc1	x	n	n	n	n	n	x	x
CCN(CC)S(=O)(=O)c1ccc(NS(=O)(=O)c2cccc(C)c2)cc1	x	n	n	n	n	-2.61	n	n
Cn1c(NC(=O)c2ccccc2NC(=O)C(C)(C)C)nc2ccccc21	n	n	n	n	n	n	x	x
COc1ccc(C(=O)OCCN2C(=O)c3ccccc3C2=O)cc1	n	n	n	n	n	n	x	x
O=C(O)c1cn(C2CC2)c2cc(N3CCOCC3)c(F)cc2c1=O	n	x	x	x	x	x	x	x
CCN(CC(=O)NC1CCCCC1)S(=O)(=O)c1ccc(Cl)cc1	n	n	n	n	n	-3.21	n	n
Cc1nn(C)c(C)c1S(=O)(=O)Nc1ccc2c(c1)OCO2	n	n	n	n	n	-5.93	n	n
CC(=O)Nc1cccc(NC(=O)C2CCCN2C(=O)Nc2ccccc2C)c1 (configuration not stated)	x	n	n	n	n	n	x	x
O=C(OCCN1CCCCC1)c1cc2ccccc2o1	x	x	n	n	n	-2.44	n	n
NC(=O)C1CCCNC1 (configuration not stated)	x	n	n	n	n	n	x	x
CN(C)c1ccc(C2C3C(=O)N(c4ccc(C(=O)O)cc4)C(=O)C3ON2c2ccccc2)cc1 (configuration not stated)	n	n	n	n	n	-2.47	15.3	n
Cc1cc(C)n(C(=O)C23CC4CC(CC(C4)C2)C3)n1	x	n	n	n	n	n	x	x
O=C(NC1CC2CCC(C1)N2C(=O)NCc1ccccc1)C1CC1 (configuration not stated)	x	n	n	n	n	-2.21	419	n
CCN(CC)CCCN(C(=O)c1cccs1)c1nc(-c2ccc(OC)cc2)cs1	n	n	n	n	n	-5.35	321	n
Cc1cc(C)nc(NS(=O)(=O)c2ccc(NC(=O)c3ccc4c(c3)OCO4)cc2)n1	x	n	n	n	n	n	x	x
O=C(COc1c(F)c(F)cc(F)c1F)NC(=O)NC1CCCC1	n	n	n	n	n	-12.2	223	n
Cc1c(/C(O)=C2/C(=O)C(=O)N(CCCN3CCOCC3)C2c2ccncc2)cnn1-c1ccccc1 (configuration not stated)	x	n	n	n	n	n	x	x
COC(=O)CSC1=C(C#N)C(c2ccc(F)cc2)CC(=O)N1 (configuration not stated)	n	n	n	n	n	-2.23	n	n
CC(C)c1[nH]nc2c1C(Cc1ccccc1)C(C#N)=C(N)O2 (configuration not stated)	n	n	n	n	n	n	x	x
COc1ccccc1N1CCN(C(=O)Cc2cccs2)CC1	n	n	n	n	n	-1.85	n	n
C=CCn1c(N)c(C(=O)OCC)sc1=S	n	x	x	x	x	x	x	x
O=C(CC(c1ccccc1O)N1CCCCC1)N1CCCCC1 (configuration not stated)	n	n	x	x	n	-17	84	n
O=S(=O)(/N=S1/CC=CCN1S(=O)(=O)c1ccccc1)c1ccccc1 (configuration not stated)	n	n	n	n	n	-2.06	n	n
CC(=O)c1cccc(NS(=O)(=O)N2CCCCC2)c1	n	n	n	n	n	n	x	x
CN1CCN(C(=O)N2c3ccccc3C=Cc3ccccc32)CC1	x	n	n	n	n	-18	19.6	n
SMILES	Htt clearance	D1 allo mod	RORA act	SF-1 act	M1 ag	M1 antag	M1 antag confirm	mGluR4 antag
CCOC(=O)N1CCN(C(=O)c2ccc3c(=O)n(CCc4ccccc4)c(=O)[nH]c3c2)CC1	x	n	n	n	n	-5.1	296	n
O=C1CC(c2ccc(Cl)c(Cl)c2)CC(O)=C1C=NCCN1CCNCC1 (configuration not stated)	x	n	n	n	n	-13.2	173	n
CC(=O)c1cc(C)ccc1OC(=O)c1cccc2nc(C)oc12	n	n	n	n	n	-4.23	n	n
C=CCn1c(NCc2ccc(N(C)C)cc2)nc2ccccc21	x	n	n	n	n	-2.27	n	n
COC(=O)N(C)CCCC1(C)C(=O)N(C)c2ccc(O)cc21 (configuration not stated)	n	n	n	n	n	-4.82	n	n
O=C(CCc1nc2ccccc2[nH]c1=O)OCC(=O)N1CCc2ccccc21	x	n	n	n	n	n	x	x
Cc1noc(C)c1S(=O)(=O)N1CCC(C(=O)Nc2ccc(OC(F)(F)F)cc2)CC1	x	x	n	n	n	n	x	x
Cc1nc2cc(S(=O)(=O)N(C)C)ccc2n1-c1ccccc1	x	n	n	n	n	n	x	x
COC(=O)CSc1nc2cc3c(cc2cc1C#N)OCO3	n	n	n	n	n	n	x	x
CCOC(=O)c1cnc2ccccc2c1NCCO	x	n	n	n	n	-2.92	409	n
c1ccc(COc2ccc(CNn3cnnc3)cc2)cc1	n	n	n	n	n	n	x	x
COc1ccc(/C(N)=C/C(=O)C(C)(C)C)cc1	n	x	n	n	n	-3.53	n	n
Cn1c(=O)oc2cc(S(=O)(=O)NCCC(=O)N3CCc4ccccc43)ccc21	n	n	n	n	n	n	x	x
O=C(NC1CCCCC1)c1noc2c1CCCCC2	x	n	n	n	n	-1.9	n	n
CCCN(CCC)CCCNC(=O)c1cc2cc3ccc(OC)cc3nc2o1	n	n	n	n	n	-6.97	437	n
Cc1nc2ccccc2n1CCC(=O)Nc1cccc(F)c1	x	n	n	n	n	n	x	x
C=CCSc1nnc(-c2c[nH]c3ccccc23)n1CC	x	n	n	n	n	n	x	x
C=CCn1c(SCc2ccc(F)cc2)nc2c1c(=O)[nH]c(=O)n2C	n	n	n	n	n	n	x	x
CCOC(=O)c1cnc2c(C)cccc2c1NCc1ccco1	x	n	x	x	n	-8.34	321	n
CC(C)(C)n1ncc2c(=O)n(CC(=O)OCc3ccccc3)cnc21	x	n	n	n	x	x	x	x
Cc1c(N=C/C=C/c2ccccc2)c(=O)n(-c2ccccc2)n1C	n	n	n	n	n	-11.4	23.7	n
O=C(NC1CCCCC1)C1CCN(C(=O)NCc2ccccc2)CC1	x	n	n	n	n	-1.39	n	n
O=C(CCn1cccc1)NCCc1ccc(Cl)cc1	x	n	n	n	n	n	x	x
CCOC(=O)N1CCN(C(=O)c2ccc3c(=O)n4c(nc3c2)CCCCC4)CC1	x	n	n	n	n	-5.29	300	n

Screening data: PubChem, several laboratories
